# Activity calls are given as the source filed them. The calls are words filed in the database; no cut-off is given here.
# What was measured:
# Rattus norvegicus [1] = assay: Toxicity in stringent Dark Agouti to Lewis rat heterotopic vascular heart allotransplantation model assessed as compound tolerance at 30 mg/kg, po bid coadministered with 10 mg/kg, bid sotrastaurin; type: organism-based; conditions: in vivo
# Method in brief: (§1)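 DA donor hearts were grafted into Lewis recipients. Treatment started 3 days before transplantation: prodrug 30 mg/kg po b.i.d. (PEG200/water, pH 5) alone or with sotrastaurin 10 mg/kg po b.i.d. or everolimus 0.3 mg/kg po q.d. Grafts were followed to rejection or up to 50 days. Allografts were formalin-fixed, cut at 3 μm, stained with H&E and trichrome, and scored for rejection. Lymphocytes were counted weekly before dosing, and body weight was monitored.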
# Rattus norvegicus [2] = assay: Reduction in peripheral blood lymphocytes in stringent Dark Agouti to Lewis rat heterotopic vascular heart allotransplantation model at 30 mg/kg, po bid coadministered with 0.3 mg/kg, qd everolimus measured post 50 days post transplant relative to untreated control; type: functional; set-up: scale not given: the % may be the effect or the level left; method in brief: as §1
# [3] = Drug level in Lewis rat blood at 30 mg/kg, po administered as single dose measured 0.25 hrs post dose; conditions: read-out: Drug uptake
# Rattus norvegicus [4] = assay: Toxicity in stringent Dark Agouti to Lewis rat heterotopic vascular heart allotransplantation model assessed as compound tolerance at 30 mg/kg, po bid coadministered with 0.3 mg/kg, qd everolimus; type: organism-based; conditions: in vivo; method in brief: as §1
# Rattus norvegicus [5] = assay: Reduction in peripheral blood lymphocytes in stringent Dark Agouti to Lewis rat heterotopic vascular heart allotransplantation model at 30 mg/kg, po bid coadministered with 10 mg/kg, bid sotrastaurin measured post 50 days post transplant relative to untreated control; type: functional; set-up: scale not given: the % may be the effect or the level left; method in brief: as §1
# [6] = Stability in pH 7.4 buffer assessed as compound hydrolysis measured after 18 hrs by UPLC; type: physicochemical; conditions: read-out: Drug degradation
# Method in brief: (§2)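 The ester was incubated in buffer at pH 7.4 or pH 10. Remaining ester and the hydrolysed carboxylic acid were followed over time by UPLC, at time points out to 82 h.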
# Rattus norvegicus [7] = assay: Reduction in peripheral blood lymphocytes in Lewis rat assessed as remaining circulating lymphocytes level at 30 mg/kg, po administered as single dose measured 24 hrs post dose by automated hematology analyzer; type: functional
# Method in brief: (§3)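 Male Lewis rats receive a single oral dose of compound or vehicle, freshly made in 30% PEG200/buffer. Blood (<200 μL) is drawn by sublingual puncture under isoflurane 5% v/v at baseline and later time points. Lymphocytes are counted on an automated hematology analyzer, and each animal's change is expressed as percent of its own pre-treatment baseline.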
# Rattus norvegicus [8] = assay: Induction of capillary leakage in Lewis rat Evans blue dye lung leakage model at 30 mg/kg, po bid measured 96 hrs after 6 hrs relative to untreated control; type: organism-based; set-up: dose 30 mg/kg, route oral; conditions: in vivo
# Method in brief: (§4)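 Male Lewis rats were gavaged twice daily with vehicle or 30 mg/kg in 30% PEG200/buffer. Evans blue dye (20 mg/2 mL NaCl/kg iv) was given under anesthesia at 5, 23 or 95 h. One hour later the rats were bled, lungs were perfused with saline, dried at 60 °C for 24 h, weighed, and dye was extracted in formamide (24 h, 37 °C). Thoracic fluid volume was also recorded.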
# Rattus norvegicus [9] = assay: Reduction in peripheral blood lymphocytes in Lewis rat assessed as remaining circulating lymphocytes level at 30 mg/kg, po administered as single dose measured 14 hrs post dose by automated hematology analyzer; type: functional; method in brief: as §3
# Rattus norvegicus [10] = assay: Toxicity in stringent Dark Agouti to Lewis rat heterotopic vascular heart allotransplantation model assessed as incidence of histopathological changes at 30 mg/kg, po bid coadministered with 0.3 mg/kg, qd everolimus by hematoxylin and eosin staining; type: organism-based; conditions: in vivo; method in brief: as §1
# Rattus norvegicus [11] = assay: Induction of capillary leakage in Lewis rat Evans blue dye lung leakage model assessed as thorax fluid level at 30 mg/kg, po bid measured after 96 hrs relative to untreated control; type: organism-based; set-up: dose 30 mg/kg, route oral; conditions: in vivo; method in brief: as §4
# Rattus norvegicus [12] = assay: Increase in allograft survival in stringent Dark Agouti to Lewis rat heterotopic vascular heart allotransplantation model assessed as allograft mean survival time at 30 mg/kg, po bid (reference value: 6 days); type: functional
# Blood [13] = assay: Cmax in Lewis rat blood assessed as level of (S)-2-{[3'-(4-Chloro-2,5-dimethylphenylsulfonylamino)-3,5-dimethylbiphenyl-4-carbonyl]methylamino}-4-dimethylaminobutyric Acid Hydrochloride at 30 mg/kg, po administered as single dose measured 8 hrs post dose; conditions: in vivo
# Blood [14] = assay: Drug level in Lewis rat blood assessed as level of (S)-2-{[3'-(4-Chloro-2,5-dimethylphenylsulfonylamino)-3,5-dimethylbiphenyl-4-carbonyl]methylamino}-4-dimethylaminobutyric Acid Hydrochloride at 30 mg/kg, po administered as single dose measured 24 hrs post dose; conditions: in vivo
# [15] = Drug level in Lewis rat blood at 30 mg/kg, po administered as single dose measured 24 hrs post dose; conditions: read-out: Drug uptake
# Rattus norvegicus [16] = assay: Toxicity in stringent Dark Agouti to Lewis rat heterotopic vascular heart allotransplantation model assessed as change in body weight at 30 mg/kg, po bid; type: organism-based; set-up: dose 30 mg/kg, route oral; conditions: in vivo; method in brief: as §1
# Rattus norvegicus [17] = assay: Toxicity in stringent Dark Agouti to Lewis rat heterotopic vascular heart allotransplantation model assessed as change in body weight at 30 mg/kg, po bid coadministered with 10 mg/kg, bid sotrastaurin; type: organism-based; conditions: in vivo; method in brief: as §1
# Rattus norvegicus [18] = assay: Increase in allograft survival in stringent Dark Agouti to Lewis rat heterotopic vascular heart allotransplantation model assessed as allograft mean survival time at 30 mg/kg, po bid coadministered with 0.3 mg/kg, qd everolimus (reference value: 6 days); type: functional
# [19] = Stability in pH 1 buffer by UPLC; type: physicochemical; conditions: read-out: Stability
# [20] = Stability in pH 5 buffer by UPLC; type: physicochemical
# [21] = Cmax in Lewis rat blood at 30 mg/kg, po administered as single dose measured 8 hrs post dose
# Rattus norvegicus [22] = assay: Induction of capillary leakage in Lewis rat Evans blue dye lung leakage model at 30 mg/kg, po bid measured 24 hrs after 6 hrs relative to untreated control; type: organism-based; set-up: dose 30 mg/kg, route oral; conditions: in vivo; method in brief: as §4
# Rattus norvegicus [23] = assay: Toxicity in stringent Dark Agouti to Lewis rat heterotopic vascular heart allotransplantation model assessed as change in body weight at 30 mg/kg, po bid coadministered with 0.3 mg/kg, qd everolimus; type: organism-based; conditions: in vivo; method in brief: as §1
# Rattus norvegicus [24] = assay: Increase in allograft survival in stringent Dark Agouti to Lewis rat heterotopic vascular heart allotransplantation model assessed as allograft mean survival time at 30 mg/kg, po bid coadministered with 10 mg/kg, bid sotrastaurin (reference value: 6 days); type: functional
# Method in brief: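 This was a DA-to-Lewis heart allograft model with co-treatment from 3 days before transplantation. The prodrug was given po b.i.d. in PEG200/water at pH 5, plus the PKC inhibitor po b.i.d. in D-glucose/PEG400/water/HCl. Lymphocytes were counted weekly before dosing, and blood levels of both drugs were determined. Survival was followed up to 50 days, as median days, with H&E and trichrome histology.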
# [25] = Stability in pH 10 buffer assessed as compound remaining measured after 2 hrs by UPLC; type: physicochemical; conditions: read-out: Stability; method in brief: as §2
# Rattus norvegicus [26] = assay: Increase in allograft survival in stringent Dark Agouti to Lewis rat heterotopic vascular heart allotransplantation model assessed as improvement in histological changes at 30 mg/kg, po bid coadministered with 10 mg/kg, bid sotrastaurin by hematoxylin and eosin staining; type: functional, organism-based; method in brief: as §1
# [27] = Stability in pH 7.4 buffer assessed as compound hydrolysis measured after 2 hrs by UPLC; type: physicochemical; conditions: read-out: Drug degradation; method in brief: as §2
compound,measurement,setting,value
COC(=O)[C@H](CCN(C)C)N(C)C(=O)c1c(C)cc(-c2cccc(NS(=O)(=O)c3cc(C)c(Cl)cc3C)c2)cc1C,Activity,Rattus norvegicus [1],Non-toxic
same,Activity,Rattus norvegicus [2],9%
same,concentration at 0.25 h,[3],146 ng/mL
same,Activity,Rattus norvegicus [4],Non-toxic
same,Activity,Rattus norvegicus [5],12%
same,degraded at 18 h,[6],48%
same,Activity,Rattus norvegicus [7],22%
same,fold change (FC),Rattus norvegicus [8],2.2
same,Activity,Rattus norvegicus [9],21%
same,Activity,Rattus norvegicus [10],Non-toxic
same,Activity,Rattus norvegicus [11],Non-toxic
same,MST,Rattus norvegicus [12],8 days
same,Cmax,Blood [13],29 ng/mL
same,Drug uptake,Blood [14],5 ng/mL
same,concentration at 24 h,[15],50 ng/mL
same,Activity,Rattus norvegicus [16],Non-toxic
same,Activity,Rattus norvegicus [17],Non-toxic
same,MST,Rattus norvegicus [18],>50 days
same,half-life,[19],> 53 h
same,Stability,[20],> 53 h
same,Cmax,[21],364 ng/mL
same,fold change (FC),Rattus norvegicus [22],2.4
same,Activity,Rattus norvegicus [23],Non-toxic
same,MST,Rattus norvegicus [24],>50 days
same,remaining at 2 h,[25],52%
same,Activity,Rattus norvegicus [26],Active
same,degraded at 2 h,[27],9%

# Reference: ChEMBL document CHEMBL2176995, “An oral sphingosine 1-phosphate receptor 1 (S1P(1)) antagonist prodrug with efficacy in vivo: discovery, synthesis, and evaluation” (J Med Chem, 2012)
